# Reference: paper PMC3667667 (Clinical pharmacology and therapeutics, 2012)
# Values joined by “and” are separate entries in the source; they are usually repeats but may differ in a detail not shown here. Equal entries are not always repeated.
# Tests used:
# ABCB1 [1] = details: ref 28 (Manceau et al.); cited from earlier work
# [2] = test system: hepatic bilirubin metabolism; assay: Total bilirubin levels; type: in vivo, human
# CAR target genes = assay: Gene expression in PBMCs after multiple doses of ezetimibe; type: in vivo, human; details: multiple doses of ezetimibe 10 mg, treatment period B
# Summary of the method: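 PBMCs from 12 healthy male Caucasian volunteers aged 20–36 y, with the drug given after a fast of at least 10 h. EDTA blood (5 ml) drawn in the first 3 h of the pharmacokinetic day; spun 1,500g, 4 °C, 15 min; buffy coats pooled per subject, diluted in ice-cold PBS, Lymphoprep 700g, 30 min, room temperature. 1,500 ng total RNA reverse-transcribed; TaqMan real-time PCR for CYP2B6, UGT1A1, ABCB1, ABCC1, normalized to 18S-rRNA.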
# full-length CAR (CAR1) = details: in vitro; ref 43 (Chen et al.); cited from earlier work
# CYP3A4 activity = assay: Plasma 4β-hydroxycholesterol, marker of CYP3A4 activity; type: in vivo, human
# ABCB1 [3] = details: in vivo; ref 32 (Burhenne et al.); cited from earlier work
# CYP2B6 [4] = assay: Gene expression in PBMCs isolated from treated healthy individuals; type: in vivo, human; details: single dose vs steady state; P = 0.036
# CYP3A4 [5] = details: humans, long-term treatment; ref 36 (Mouly); cited from earlier work
# UGT1A1 = assay: CAR target gene expression in PBMCs treated in vitro; type: cell-based, human; details: PBMCs of drug-naive individuals, 10 μmol/l, 48 h
# ABCB1 [6] = details: human intestinal cell line from colon adenocarcinoma; cited from earlier work
# ABCB1 [7] = assay: CAR target gene expression in PBMCs treated in vitro; type: cell-based, human; details: PBMCs of drug-naive individuals, 10 μmol/l, 48 h
# ABCB1 [8] = details: rats, everted gut sacs, long-term treatment; cited from earlier work
# ABCC2 = details: in vivo; ref 32 (Burhenne et al.); cited from earlier work
# CYP2B6 [9] = assay: CYP2B6 mRNA induction in primary human hepatocytes; type: cell-based; details: freshly isolated human hepatocytes, efavirenz 1 μmol/l, vs DMSO control
# ABCB1 [10] = details: cited from earlier work
# CYP3A4 [11] = details: humans, long-term treatment; ref 36 (Mouly); cited from earlier work; remark: listed apart in the source
# ABCB1 (P-gp) = details: humans, long-term treatment; ref 36 (Mouly); cited from earlier work
# CYP3A = details: rats, long-term treatment; cited from earlier work
# [12] = test system: CAR variant containing the APYLT insertion; details: in vitro; ref 43 (Chen et al.); cited from earlier work
# [13] = Pharmacokinetics of efavirenz in healthy subjects; details: male, human, in vivo
# CYP2B6 [14] = assay: CAR target gene expression in PBMCs treated in vitro; type: cell-based, human; details: PBMCs of drug-naive individuals, 10 μmol/l, 48 h
structure (smiles),measurement,setting,value
CO[C@H]1/C=C/O[C@@]2(C)Oc3c(C)c(O)c4c(O)c(c(/C=N/N5CCN(C)CC5)c(O)c4c3C2=O)NC(=O)/C(C)=C\C=C\[C@H](C)[C@H](O)[C@@H](C)[C@@H](O)[C@@H](C)[C@H](OC(C)=O)[C@@H]1C [rifampin],ABCB1 induction after treatment of cells,ABCB1 [1],no induction
O=C1[C@H](CC[C@H](O)c2ccc(F)cc2)[C@@H](c2ccc(O)cc2)N1c1ccc(F)cc1 [ezetimibe],Impact on total bilirubin levels,"[2]; multiple doses of ezetimibe, study days 15 and 17",No such impact
same,Impact on target gene expression in PBMCs,CAR target genes,did not observe an impact
CCC1(c2ccccc2)C(=O)NC(=O)NC1=O [phenobarbital],ABCB1 induction after treatment of cells,ABCB1 [1],no induction
O=C1Nc2ccc(Cl)cc2[C@@](C#CC2CC2)(C(F)(F)F)O1 [efavirenz],Trans-activating activity toward full-length CAR (CAR1),full-length CAR (CAR1),high trans-activating activity
same,"Pearson r, change in efavirenz AUC vs change in 4β-hydroxycholesterol levels","CYP3A4 activity; single dose vs steady state, P = 0.052",−0.572
same,4β-hydroxycholesterol/cholesterol ratio,"CYP3A4 activity; study days 25 and 30, multiple doses of efavirenz",significant induction
same,ABCB1 expression in PBMCs,ABCB1 [3],no significant induction
same,"Pearson r, increase in CYP2B6 expression in PBMCs vs reduction in efavirenz AUC",CYP2B6 [4],0.61 and 0.608
same,Intestinal CYP3A4 expression levels,CYP3A4 [5],no impact
same,UGT1A1 mRNA induction in PBMCs in vitro,UGT1A1,significant induction
same,ABCB1 expression and function in LS180 cells,ABCB1 [6],increased expression and function
same,ABCB1 mRNA induction in PBMCs in vitro,ABCB1 [7],significant induction
same,ABCB1-mediated intestinal efflux of rhodamine 123,ABCB1 [8],without affecting
same,ABCC2 expression in PBMCs,ABCC2,no significant induction
same,CYP2B6 expression in primary human hepatocytes,CYP2B6 [9],significantly increased
same,ABCB1 induction in PBMCs in vitro,ABCB1 [10],induction
same,CYP3A4-mediated metabolism (erythromycin breath test),CYP3A4 [11],induction
same,Intestinal ABCB1 (P-gp) expression levels,ABCB1 (P-gp),no impact
same,Hepatic CYP3A-mediated midazolam metabolism,CYP3A,induce
same,Trans-activating activity toward CAR variant containing the APYLT insertion,[12],negligible activity
same,CLR gluc (renal clearance),[13],0.050 ± 0.054 mL/min
same,C max,[13]; 400 mg,0.622 ± 0.244 µg/mL
same,CL renal,[13]; 400 mg,0.062 ± 0.031 mL/min
same,AUC(0-t),"[13]; 400 mg, AUC0–24 h",6.71 ± 2.34 µg·h/mL
same,AUC(0-t),"[13]; 400 mg, AUC0–120 h",17 ± 6.39 µg·h/mL
same,Tmax,"[13]; 400 mg, T max",2.4 ± 1.9 h
same,Tmax,[13]; Tmax,2 to 3 h
same,Total bilirubin levels after treatment,"[2]; long-term efavirenz, mean ± SD, before treatment 9.82 ± 3.86, P = 0.023",6.34 ± 2.48 mg/dL
same,CYP2B6 mRNA induction in PBMCs in vitro,CYP2B6 [14],significant induction
